What was measured:
Rattus norvegicus [1] = assay: Effect evaluated in vivo on 5-HTP accumulation in NE-rich hemispheres at a 0.20 dose uM/kg(sc); format: functional
Method in brief: (§1)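 Male Sprague-Dawley rats (200–300 g) were pretreated with reserpine 5 mg/kg sc 18 h beforehand. Test drug was given at neutral pH, 5 mL/kg. Aromatic amino acid decarboxylase was blocked with NSD 1015. 5-HTP in the dissected brain region was assayed by HPLC with electrochemical detection.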

Rattus norvegicus [2] = assay: Effect evaluated in vivo on 5-HTP accumulation in limbic system at a dose 0.20 umol/kg (s.c.); format: functional; method in brief: as §1
Rattus norvegicus [3] = assay: Effect evaluated in vivo on 5-HTP accumulation in corpus striatum at a dose 1.56 umol/kg (s.c.); format: functional; method in brief: as §1
Rattus norvegicus [4] = assay: Effect evaluated in vivo on 5-HTP accumulation in limbic system at a dose 0.39 umol/kg (s.c.); format: functional; method in brief: as §1
Rattus norvegicus [5] = assay: Effect evaluated in vivo on 5-HTP accumulation in limbic system at a dose 1.56 umol/kg (s.c.); format: functional
Method in brief: (§2)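 Male Sprague-Dawley rats (200–300 g) were pretreated with reserpine 5 mg/kg sc 18 h before. Test compound was given sc at 5 mL/kg in neutral solution. 5-HT synthesis rate was indexed by […] 5-HTP accumulation after decarboxylase inhibition with NSD 1015, measured by HPLC-electrochemical detection. Dose-response used 4–6 dose levels, n = 4.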

Rattus norvegicus [6] = assay: Effect evaluated in vivo on 5-HTP accumulation in corpus striatum at a dose 0.39 umol/kg (s.c.); format: functional; method in brief: as §1
D(2) dopamine receptor = D(2) dopamine receptor (Rattus norvegicus, UniProt P61169); assay: Inhibitory activity against Dopamine receptor D2 in rats using [3H]spiperone as radioligand
Method in brief: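 Rat striatal membranes in 50 mM potassium phosphate buffer pH 7.4 were incubated with 0.5 nM [3H]spiperone for 10 min at 37 °C. Specific binding was defined with 10 μM 6,7-ADTN.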

Rattus norvegicus [7] = assay: Effect evaluated in vivo on 5-HTP accumulation in NE-rich hemispheres at a 25 dose uM/kg(sc); format: functional; method in brief: as §1
Rattus norvegicus [8] = assay: Effect evaluated in vivo on 5-HTP accumulation in corpus striatum at a dose 100 umol/kg (s.c.); format: functional; method in brief: as §1
Rattus norvegicus [9] = assay: Effect evaluated in vivo on 5-HTP accumulation in NE-rich hemispheres at a 1.56 dose uM/kg(sc); format: functional; method in brief: as §1
Rattus norvegicus [10] = assay: Effect evaluated in vivo on 5-HTP accumulation in limbic system at a dose 100 umol/kg (s.c.); format: functional; method in brief: as §2
Rattus norvegicus [11] = assay: Effect evaluated in vivo on 5-HTP accumulation in corpus striatum at a dose 0.20 umol/kg (s.c.); format: functional; method in brief: as §1
Rattus norvegicus [12] = assay: Effect evaluated in vivo on 5-HTP accumulation in NE-rich hemispheres at a 100 dose uM/kg(sc); format: functional; method in brief: as §1
Rattus norvegicus [13] = assay: Effect evaluated in vivo on 5-HTP accumulation in corpus striatum at a dose 25 umol/kg (s.c.); format: functional; method in brief: as §1
Rattus norvegicus [14] = assay: Effect evaluated in vivo on 5-HTP accumulation in NE-rich hemispheres at a 0.39 dose uM/kg(sc); format: functional; method in brief: as §1
Rattus norvegicus [15] = assay: Effect evaluated in vivo on 5-HTP accumulation in limbic system at a dose 25 umol/kg (s.c.); format: functional; method in brief: as §2
Rattus norvegicus [16] = assay: Effect evaluated in vivo on 5-HTP accumulation in corpus striatum at a dose 50 umol/kg (p.o.); format: functional; method in brief: as §1
Rattus norvegicus [17] = assay: The compound was tested in vivo for locomotor activity in rats at 50 umol/kg after subcutaneous administration; format: functional
Method in brief: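 Male Sprague-Dawley rats received reserpine 5 mg/kg sc in the neck 18 h before testing. Test compound was given sc in the neck (n = 4). Rats were placed singly in photocell motility meters immediately after dosing, and counts were accumulated over 30 min (tests 9 a.m.–1 p.m.). Gross behaviour, including 5-HT syndrome, was observed throughout.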

Rattus norvegicus [18] = assay: Effect evaluated in vivo on 5-HTP accumulation in NE-rich hemispheres at a 0.78 dose uM/kg(sc); format: functional; method in brief: as §1
Rattus norvegicus [19] = assay: Effect evaluated in vivo on 5-HTP accumulation in limbic system after subcutaneous administration; format: functional; settings: sc; method in brief: as §1
Rattus norvegicus [20] = assay: Effect evaluated in vivo on 5-HTP accumulation in NE-rich hemispheres at a 12.5 dose uM/kg(po); format: functional; method in brief: as §1
Rattus norvegicus [21] = assay: Effect evaluated in vivo on 5-HTP accumulation in limbic system at a dose 0.78 umol/kg (s.c.); format: functional; method in brief: as §1
Rattus norvegicus [22] = assay: Effect evaluated in vivo on 5-HTP accumulation in limbic system at a dose 12.5 umol/kg (p.o.); format: functional
Method in brief: (§3)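 Oral dosing in male Sprague-Dawley rats (200–300 g) pretreated with reserpine 5 mg/kg sc 18 h before. After decarboxylase inhibition with NSD 1015, brain 5-HTP or dopa accumulation (HPLC-electrochemical detection) indexed 5-HT synthesis, DA synthesis (limbic) or NE synthesis (hemispheres, mainly cortex).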

Rattus norvegicus [23] = assay: Effect evaluated in vivo on 5-HTP accumulation in limbic system at a dose 0.80 umol/kg (p.o.); format: functional; method in brief: as §3
Rattus norvegicus [24] = assay: The compound was tested in vivo for locomotor activity in rats at 50 umol/kg after perioral administration; format: functional
Method in brief: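 Reserpine-pretreated rats (5 mg/kg sc, 18 h before) received test compound orally. Photocell motility counts were accumulated over 30 min, and gross behaviour, including 5-HT syndrome, was observed.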

Rattus norvegicus [25] = assay: Effect evaluated in vivo on 5-HTP accumulation in limbic system at a dose 50 umol/kg (p.o.); format: functional; method in brief: as §3
Rattus norvegicus [26] = assay: Effect evaluated in vivo on 5-HTP accumulation in limbic system at a dose 3.1 umol/kg (p.o.); format: functional; method in brief: as §3
Rattus norvegicus [27] = assay: Effect evaluated in vivo on 5-HTP accumulation in NE-rich hemispheres at a 50 dose uM/kg(po); format: functional; method in brief: as §1
Rattus norvegicus [28] = assay: Effect evaluated in vivo on 5-HTP accumulation in corpus striatum at a dose 0.78 umol/kg (s.c.); format: functional; method in brief: as §1
Rattus norvegicus [29] = assay: Effect evaluated in vivo on 5-HTP accumulation in corpus striatum after subcutaneous administration; format: functional; settings: sc; method in brief: as §1
Rattus norvegicus [30] = assay: Effect evaluated in vivo on 5-HTP accumulation in limbic system at a dose 12.5 umol/kg (s.c.); format: functional; method in brief: as §2
[31] = target: T1, 5-hydroxytryptamine receptor 1A (Rattus norvegicus, UniProt P19327); assay: Inhibitory activity against 5-hydroxytryptamine 1A receptor in rats, using [3H]8-OH-DPAT as radioligand
T1 sequence (P19327 whole entry): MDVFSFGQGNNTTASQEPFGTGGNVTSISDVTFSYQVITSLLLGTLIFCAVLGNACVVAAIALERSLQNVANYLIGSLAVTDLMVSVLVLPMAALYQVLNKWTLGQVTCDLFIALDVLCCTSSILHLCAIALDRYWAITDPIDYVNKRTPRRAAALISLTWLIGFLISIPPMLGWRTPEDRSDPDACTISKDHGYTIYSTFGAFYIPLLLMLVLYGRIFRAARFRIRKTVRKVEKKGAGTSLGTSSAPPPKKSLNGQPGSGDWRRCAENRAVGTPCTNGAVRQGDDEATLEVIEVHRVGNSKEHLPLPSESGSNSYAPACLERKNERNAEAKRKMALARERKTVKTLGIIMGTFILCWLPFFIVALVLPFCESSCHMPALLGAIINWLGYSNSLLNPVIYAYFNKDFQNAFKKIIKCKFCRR
Method in brief: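 Rat whole-brain membranes (minus brainstem and cerebellum) in 50 mM Tris pH 8.0 with 120 mM NaCl, 4 mM CaCl2, 4 mM MgCl2 and 10 μM pargyline. Rapid filtration, then scintillation counting. Nonspecific binding defined with 10 μM 5-HT. IC50 by semi-log plot and linear regression.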

Rattus norvegicus [32] = assay: Effect evaluated in vivo on 5-HTP accumulation in corpus striatum at a dose 0.80 umol/kg (p.o.); format: functional; method in brief: as §1
Rattus norvegicus [33] = assay: Effect evaluated in vivo on 5-HTP accumulation in NE-rich hemispheres at a 3.1 dose uM/kg(sc); format: functional; method in brief: as §1
Rattus norvegicus [34] = assay: Effect evaluated in vivo on 5-HTP accumulation in NE-rich hemispheres at a 3.1 dose uM/kg(po); format: functional; method in brief: as §1
Rattus norvegicus [35] = assay: Effect evaluated in vivo on NE synthesis in NE-rich hemispheres after subcutaneous administration; format: functional; settings: sc
Method in brief: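 Rats pretreated with reserpine 5 mg/kg sc 18 h before received test compound sc at 5 mL/kg in neutral solution. After decarboxylase inhibition with NSD 1015, dopa accumulation in hemispheres (mainly cortex) was measured by HPLC-electrochemical detection as an index of NE synthesis. Dose-response used 4–6 dose levels, n = 4.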

Rattus norvegicus [36] = assay: Effect evaluated in vivo on 5-HTP accumulation in limbic system at a dose 3.1 umol/kg (s.c.); format: functional; method in brief: as §2
Rattus norvegicus [37] = assay: Effect evaluated in vivo on 5-HTP accumulation in corpus striatum at a dose 3.1 umol/kg (s.c.); format: functional; method in brief: as §1
Rattus norvegicus [38] = assay: Effect evaluated in vivo on 5-HTP accumulation in corpus striatum at a dose 12.5 umol/kg (p.o.); format: functional; method in brief: as §1
Rattus norvegicus [39] = assay: Effect evaluated in vivo on 5-HTP accumulation in rats limbic system at a dose 50 umol/kg (s.c.); format: functional; method in brief: as §2
Rattus norvegicus [40] = assay: Effect evaluated in vivo on 5-HTP accumulation synthesis in NE-rich hemispheres after perioral administration; format: functional; method in brief: as §3
Rattus norvegicus [41] = assay: Effect evaluated in vivo on 5-HTP accumulation in NE-rich hemispheres at a 0.80 dose uM/kg(po); format: functional; method in brief: as §1
Rattus norvegicus [42] = assay: Effect evaluated in vivo on 5-HTP accumulation in corpus striatum at a dose 12.5 umol/kg (s.c.); format: functional; method in brief: as §1
Rattus norvegicus [43] = assay: Effect evaluated in vivo on 5-HTP accumulation in NE-rich hemispheres at a 50 dose uM/kg(sc); format: functional; method in brief: as §1
Rattus norvegicus [44] = assay: Effect evaluated in vivo on 5-HTP accumulation in corpus striatum after perioral administration; format: functional; method in brief: as §1
Rattus norvegicus [45] = assay: Effect evaluated in vivo on 5-HTP accumulation in corpus striatum at a dose 3.1 umol/kg (p.o.); format: functional; method in brief: as §1
Rattus norvegicus [46] = assay: Effect evaluated in vivo on 5-HTP accumulation in limbic system after perioral administration; format: functional; method in brief: as §1
Rattus norvegicus [47] = assay: Effect evaluated in vivo on 5-HTP accumulation in NE-rich hemispheres at a 12.5 dose uM/kg(sc); format: functional; method in brief: as §1

Chain of D(2) dopamine receptor (P61169 whole entry): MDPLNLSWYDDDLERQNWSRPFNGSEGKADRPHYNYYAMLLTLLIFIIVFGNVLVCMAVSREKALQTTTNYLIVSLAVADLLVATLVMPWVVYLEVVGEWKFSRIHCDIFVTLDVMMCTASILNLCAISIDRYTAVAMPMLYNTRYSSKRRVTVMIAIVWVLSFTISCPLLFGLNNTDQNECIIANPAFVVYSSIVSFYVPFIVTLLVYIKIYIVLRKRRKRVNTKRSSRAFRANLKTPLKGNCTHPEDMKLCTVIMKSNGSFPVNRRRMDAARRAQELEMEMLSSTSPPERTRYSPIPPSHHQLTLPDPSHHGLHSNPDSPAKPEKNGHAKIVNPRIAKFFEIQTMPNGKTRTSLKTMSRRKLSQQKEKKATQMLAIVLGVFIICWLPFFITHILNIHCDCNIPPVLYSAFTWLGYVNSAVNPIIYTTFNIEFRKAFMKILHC

What does the source list for CCCN1CCc2ccc(O)cc2CC1?
Control (Rattus norvegicus [1]): 128%; Control (Rattus norvegicus [2]): 122%; Control (Rattus norvegicus [3]): 110%; Control (Rattus norvegicus [4]): 121%; Control (Rattus norvegicus [5]): 80%; Control (Rattus norvegicus [6]): 106%; IC50 (D(2) dopamine receptor): 10 µM; Control (Rattus norvegicus [7]): 113%; Control (Rattus norvegicus [8]): 77%; Control (Rattus norvegicus [9]): 114%; Control (Rattus norvegicus [10]): 81%; Control (Rattus norvegicus [11]): 118%; Control (Rattus norvegicus [12]): 78%; Control (Rattus norvegicus [13]): 107%; Control (Rattus norvegicus [14]): 119%; Control (Rattus norvegicus [15]): 105%

What does the source list for COc1cccc2c1CCN(CC1CC1)CC2?
Control (Rattus norvegicus [16]): 48%; Locomotor activity (Rattus norvegicus [17]): 107; Control (Rattus norvegicus [18]): 95%; ED50 (Rattus norvegicus [19]): 1.7 µmol/kg; Control (Rattus norvegicus [20]): 89%; Control (Rattus norvegicus [21]): 84%; Control (Rattus norvegicus [22]): 83%; Control (Rattus norvegicus [23]): 101%; Locomotor activity (Rattus norvegicus [24]): 31; Control (Rattus norvegicus [25]): 48%; Control (Rattus norvegicus [26]): 70%; IC50 (D(2) dopamine receptor): 7.6 µM; Control (Rattus norvegicus [27]): 50%; Control (Rattus norvegicus [28]): 88%; ED50 (Rattus norvegicus [29]): 2.5 µmol/kg; Control (Rattus norvegicus [30]): 56%; IC50 [31]: 0.12 µM; Control (Rattus norvegicus [32]): 102%; Control (Rattus norvegicus [33]): 77%; Control (Rattus norvegicus [34]): 75%; ED50 (Rattus norvegicus [35]): 4 µmol/kg; Control (Rattus norvegicus [36]): 67%; Control (Rattus norvegicus [37]): 68%; Control (Rattus norvegicus [38]): 77%; Control (Rattus norvegicus [39]): 42%; ED50 (Rattus norvegicus [40]): 6.5 µmol/kg; Control (Rattus norvegicus [41]): 102%; Control (Rattus norvegicus [42]): 60%; Control (Rattus norvegicus [43]): 43%; ED50 (Rattus norvegicus [44]): 7 µmol/kg; Control (Rattus norvegicus [45]): 59%; ED50 (Rattus norvegicus [46]): 5.5 µmol/kg; Control (Rattus norvegicus [47]): 85%

From ChEMBL document CHEMBL1125331, “6-Hydroxy-3-n-propyl-2,3,4,5-tetrahydro-1H-3-benzazepine and analogs: new centrally acting 5-HT1A receptor agonists” (J Med Chem, 1992)
